Published values from different studies.
Lines come from different studies, so protocols differ.
Target: Serine/threonine-protein kinase mTOR (MTOR, Homo sapiens, UniProt P42345)
Concentration: 1 µM

The remaining binding of `CN1CCN(c2cnc3c(C4CCN(C(=O)c5ccc(OC(F)(F)F)cc5N)CC4)ncnc3c2)CC1` is reported as 78% (cell-free assay; competition with immobilised ligand).
`COc1ccnn2ncc(-c3ccnc(N(C)C)n3)c12` gave a remaining binding of 95% (binding).
For `CCC(=O)N[C@H]1CC[C@@H](C(=O)N(C)c2ccc(-c3nc4ccccc4o3)cc2)C1`, the remaining binding was 92% (cell-free assay; competition with immobilised ligand).
The remaining binding of `F[C@@H]1CCN(c2nccc(-c3cnn4ncccc34)n2)C1` is reported as 77% (binding).
The remaining binding of `COc1cnc(Nc2cccc(S(N)(=O)=O)c2)nc1N1CCN(c2ccccc2)C(=O)C1` is reported as 87% (binding; competition with immobilised ligand).
`O=C(NCc1ncc(C(F)(F)F)cc1Cl)c1ccc2c(c1)C1(CCS(=O)(=O)CC1)[C@@H](C1CC1)N2S(=O)(=O)c1ccc(F)cc1` gave a remaining binding of 92% (cell-free assay; competition with immobilised ligand).
The remaining binding of `Cc1cnc(Nc2ccc(C(=O)N3CCC(N4CCCC4)CC3)cc2)nc1-c1cc2ccccc2s1` is reported as 85% (binding; competition with immobilised ligand).
For `C[C@@H]1CCN(c2nccc(-c3cnn4ncccc34)n2)C1`, the remaining binding was 97% (binding).
The remaining binding of `CN(C)c1ncnc(-c2ccc3nc(Nc4cc(CN5CCN(C(=O)CC(F)(F)F)CC5)ccn4)[nH]c3c2)c1Cl` is reported as 100% (cell-free assay; competition with immobilised ligand).
With `CCN1CCN(Cc2ccc(C(=O)Nc3ccc(C)c(Oc4ccc5c(c4)CC(=O)N5)c3)cc2C(F)(F)F)CC1` the remaining binding was 100% (binding; competition with immobilised ligand).
The remaining binding of `O=C(O)[C@H]1[C@H](Cn2nnc3ccccc3c2=O)CC[C@@H]1C(=O)c1ccc(OCCC2CCOCC2)cc1` is reported as 100% (cell-free assay; competition with immobilised ligand).
With `Nc1ncc2c(n1)-c1c([nH]c3ccc(C#CC4CC4)cc13)CCCC2` the remaining binding was 100% (binding; competition with immobilised ligand).
With `O=C(c1ccc(Nc2ncc(Cl)c(-c3ccc(Cl)s3)n2)cc1)N1CCC(N2CCCC2)CC1` the remaining binding was 86% (binding; competition with immobilised ligand).
`O=C(O)c1cc(-c2ccc(C3CCNCC3)cc2)c2ccc(-c3ccc(C(F)(F)F)cc3)cc2c1` has a remaining binding of 90% (cell-free assay; competition with immobilised ligand).
`CC1CCCN1c1nccc(-c2cnn3ncccc23)n1` (centres unmarked) gave a remaining binding of 95% (binding).
With `CNC(=O)[C@@H]1CC[C@@H](n2c(-c3ccc4cnccc4c3)nc3ccc(C(=O)NCc4cccc(C(N)=O)c4)cc32)C1` the remaining binding was 66% (binding; competition with immobilised ligand).
`CN(C)c1nccc(-c2cnc3ncccn23)n1` has a remaining binding of 79% (binding).
For `O=C(Nc1c[nH]nc1C(=O)NC1CCNCC1)c1cc(F)cc(F)c1`, the remaining binding was 100% (binding; competition with immobilised ligand).
`c1cnn2ncc(-c3ccnc(N4CCC45COC5)n3)c2c1` has a remaining binding of 96% (binding).
With `O=C(NCCCN1CCOCC1)c1ccc(Nc2nccc(-c3cc4ccccc4s3)n2)cc1` the remaining binding was 75% (binding; competition with immobilised ligand).
